# Screening results from PubChem BioAssay.
# NR3A LBD binder: NR3A (human) ligand-binding domain modulation; NR3A LBD differential scanning fluorimetry, Tm shift; 0% = protein alone, 100% = glycine-bound protein; Tm shift relative to glycine control, % at 25 µM; 2.5% of 340,000 active; AID 1259313;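 active = melting temperature shift of at least 10% of the positive control shift, at one fixed dose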
# CHOP inhibitor: CHOP inhibition in unfolded protein response; CHO-K1 CHOP-promoter luciferase, tunicamycin-induced, 15-18 h; inhibition, % at 10 µM; 3.8% of 220,000 active; AID 2732;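 active = compounds that reduced the stress-induced luciferase reporter signal by more than about 70% of percent inhibition, limit read from the data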;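 also: 0% = tunicamycin plus vehicle and 100% = wells without tunicamycin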
# T cruzi repl: T. cruzi replication inhibition; 1.4% of 300,000 active; T. cruzi beta-gal in NIH3T3, luminescence, 90 h; inhibition, % (no concentration beside the values); AID 1885;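 active = mean inhibition across valid replicates above about 55%, limit read from the data; inconclusive = mean below that limit but half or more replicates reach it; inactive = mean below it, under half of replicates reach it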;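 also: signal also drops with host cell toxicity which is not excluded here; 0% = plate median of DMSO wells and 100% = zero luminescence signal; higher percent means less beta-gal luminescence so fewer parasites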
#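 compound dosing = single 50 nL compound addition per well in DMSO | material = NIH/3T3 host cells with β-galactosidase reporter T. cruzi | input = 5,000 host fibroblasts per well | timing = ≥90 h infection period, 3 h prior cell attachment | read-out basis = percent inhibition of parasite-derived β-gal signal | detection = GalScreen β-gal luminescence, detergent lysis, 60 min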
# Beta cell apopt: beta cell apoptosis inhibition; INS-1E cytokine-induced death, ATP luminescence, 48 h; percent of positive-control rescue, neutral wells zero; protection from apoptosis, % (no concentration beside the values); 0.8% of 300,000 active; AID 435005;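 active = Every replicate reaches about 75%, or at least half do and their mean reaches it too, limit read from the data; inconclusive = At least half of replicates reach the limit but their mean does not; inactive = Under half of replicates reach the limit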;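 also: 0% = cytokine-treated negative control wells and 100% = positive control rescue; higher means more ATP so stronger rescue from cytokine killing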
# CSC inhib: cancer stem cell inhibition. cancer stem cell-like cells viability, luminescence. inhibition, % at 7.5 µM. 1.1% of 300,000 active. AID 2717; in the data active = inhibition above about 75%; inconclusive = no clear call, values can overlap the other calls; tested in HMLE shEcad cells
# PREPL inhibitor: inhibits the human prolyl oligopeptidase-like enzyme | Q4J6C6 | recombinant PREPL, fluorescence polarization activity-based probe | inhibition, % at 5.96 µM | 0.68% of 320,000 active; in the data active = inhibition above about 43%;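 also: 0% = enzyme with DMSO and 100% = wells lacking enzyme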
# * hit, by the source's call; ? = inconclusive; . = no result given. Hits are enriched below; roughly 6.7% of the tested compounds scored in any of these assays.
SMILES,NR3A LBD binder,CHOP inhibitor,T cruzi repl,Beta cell apopt,CSC inhib,PREPL inhibitor
CC1(C)CNc2cc([N+](=O)[O-])ccc2S1,-1,85*,7,-2,12,4
Cc1ccc(C(C#N)c2ccc3c(C(F)(F)F)cc(C(F)(F)F)nc3n2)cc1 (centres undefined),-1,60,41,39,86*,5
Cc1ccc(NC(=O)Cn2nnc(C(=O)NCc3ccccc3)c2N)cc1C,26*,23,8,0,-8,-4
Cc1cc(C)cc(NS(=O)(=O)c2cc(C(=O)NCc3ccccn3)ccc2Cl)c1,-10,21,-3,-5,.,-6
CC(=O)NS(=O)(=O)c1ccc(NC(=O)c2ccc(Cl)cc2[N+](=O)[O-])cc1,-2,-17,-15,.,-8,8
CC(=O)Nc1ccc2nc(NC(=O)C(Cl)(Cl)Cl)sc2c1,-9,-1,-12,-5,-4,7
CC(=O)Nc1ccc(CN(C)CC2CCCN(CCc3cccc(C(F)(F)F)c3)C2)cc1 (centres undefined),2,.,31,-3,8,-6
O=C(Nc1ccc(S(=O)(=O)NC2=NCCCCC2)cc1)C1COc2ccccc2O1 (centres undefined),-1,10,-7,-2,-5,5
COc1cccc(Oc2nc(-c3ccncc3)nc3ccccc23)c1,-1,3,55*,-3,68,-3
CCCn1c(NCc2ccccc2NS(=O)(=O)c2ccc(C)cc2)nc2ccccc21,2,46,43,17,75*,-3
CNS(=O)(=O)c1cccc(C(=O)OCC(=O)c2c(N)n(Cc3ccccc3)c(=O)n(C)c2=O)c1,-8,.,.,.,.,.
COc1ccc(OC)c(/C=N/NC(=O)c2cccc3ccccc23)c1,3,.,-10,.,-2,6
Cc1ccc2nc(N3CC(=O)Nc4ccccc43)nc(-c3ccccc3)c2c1,-18,89*,.,5,9,0
Cc1cc(C)cc(NC(=O)Nc2ccccc2N2CCCCC2)c1,2,30,27,4,44,3
Cc1sc2nc(SCC(=O)NCc3ccco3)n(CCc3ccccc3)c(=O)c2c1C,-6,95*,41,24,0,-5
CCC1=C(OC(=O)c2ccccc2)C(C)(C)C(c2ccccc2)OC1=O (centres undefined),14*,93*,-4,9,-2,0
COc1ccc(CCNC(=S)N2CCC(Cc3ccccc3)CC2)cc1OC,-1,-2,23,6,11,-9
O=C(CSc1nc2scc(-c3ccco3)c2c(=O)n1-c1ccccc1)NCC1CCCO1 (centres undefined),4,100*,2,-6,-4,10
COc1ccc(/C=C2\N=C(c3ccc(C)cc3)OC2=O)cc1,2,.,1,-8,-4,17
NC(=O)NC(=O)COC(=O)c1ccccc1Oc1ccccc1,11*,54,-11,.,3,-12
Cc1cc(C)c2c(N)c(C(=O)c3ccccc3)sc2n1,-1,11,66*,3,-2,-9
CN1CCN(c2nc(-c3ccco3)cc(C(F)(F)F)n2)CC1,-2,35,27,3,-8,1
COc1ccccc1C(=O)Nc1c(C(=O)N2CCN(C)CC2)oc2ccccc12,1,.,12,-4,16,23
Cc1ccc(C(=O)CCC(=O)NCc2ccccc2)cc1,51*,.,0,-4,-7,5
CCN1C(=O)C(CC(=O)Nc2ccc(OC)cc2)N(CCCN2CCN(c3ccc(F)cc3)CC2)C1=S (centres undefined),-5,54,16,7,81*,30
SMILES,NR3A LBD binder,CHOP inhibitor,T cruzi repl,Beta cell apopt,CSC inhib,PREPL inhibitor
c1ccc(-c2ncc3c(ccc4ccccc43)n2)cc1,-2,80*,-16,-7,.,-5
COc1cc(OC)c2c(-c3ccccc3)cc(=O)oc2c1C(CCN1CCCCC1)c1ccc(N(C)C)cc1 (centres undefined),-1,0,41,42,-1,13
O=C(Nc1nc(-c2ccc(Cl)cc2Cl)cs1)c1ccc(OCC2CCCO2)cc1 (centres undefined),-4,51,32,41,51,13
Fc1ccc(CNc2nc(-c3ccccc3)nc3ccccc23)cc1,21*,73*,57*,.,.,.
COc1ccc(C(=O)c2sc3nc(C)cc(-c4cccs4)c3c2N)cc1,1,35,-3,.,.,.
O=C(CC1NCCNC1=O)NC1Cc2ccccc2C1 (centres undefined),3,-1,1,0,4,6
O=C(O)c1ccc(Cn2cc(/C=C\[N+](=O)[O-])c3ccccc32)o1,2,.,2,9,10,19
COC(=O)c1sccc1N/N=C/c1cccc(OC)c1O,3,83*,-6,6,21,0
COc1ccc(CNC(=O)C[C@H]2C[C@H](C(=O)N(C(C)C)C(C)C)[C@@]3(C)c4[nH]c5cc(-c6ccco6)ccc5c4CCN3C2=O)cc1OC,-1,.,.,.,.,.
